Test results taken from ChEMBL document CHEMBL1949610, “Selection of cyclic-peptide inhibitors targeting Aurora kinase A: problems and solutions” (Bioorg Med Chem, 2011).
Calls of active or inactive are those of the source. The calls are words filed in the database; no cut-off is given here. Positions of bridges follow the written chain, without caps; N, C: chain ends. Residues, ends and D or L forms follow the SMILES beside them.

What was measured:
[1] = molecular target: T1, Aurora kinase A (Homo sapiens) (UniProt O14965); experiment: Inhibition of human aurora A assessed as [gamma-33P]ATP incorporation into kemptide substrate at 10 uM after 40 mins by liquid scintillation counting
T1 sequence (whole entry): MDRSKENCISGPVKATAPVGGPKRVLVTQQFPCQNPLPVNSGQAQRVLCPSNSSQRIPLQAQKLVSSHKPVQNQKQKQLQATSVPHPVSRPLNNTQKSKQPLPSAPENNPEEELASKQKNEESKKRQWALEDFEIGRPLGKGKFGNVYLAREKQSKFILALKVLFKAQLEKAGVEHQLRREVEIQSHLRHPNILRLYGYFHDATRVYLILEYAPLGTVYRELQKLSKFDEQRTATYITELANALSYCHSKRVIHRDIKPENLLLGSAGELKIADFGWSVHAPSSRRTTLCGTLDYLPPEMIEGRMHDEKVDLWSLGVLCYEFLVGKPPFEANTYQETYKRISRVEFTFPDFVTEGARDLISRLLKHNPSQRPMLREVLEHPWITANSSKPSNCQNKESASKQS

Aurora kinase A = molecular target: T2, Aurora kinase A (Homo sapiens, UniProt O14965); experiment: Mixed type inhibition of human aurora A using kemptide as a substrate by double reciprocal plot analysis
T2 sequence (O14965 whole entry): T1 sequence (whole entry)
Summary of the method: (§1)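 Kinetics run in duplicate: 0.5 nM Aurora A, 100 μM [γ-³²P]ATP, Kemptide at 25, 50 and 200 μM, inhibitor at 0, 10 and 50 μM, in 20 mM MOPS, 10 mM MgCl, pH 7, 0.01% BSA, 2.5% DMSO. Data shown as double-reciprocal plots and fit to competitive, noncompetitive, mixed and uncompetitive models.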

[2] = molecular target: Dual specificity protein kinase CLK2 (Homo sapiens) (UniProt P49760); experiment: Inhibition of CLK2 assessed as [gamma-33P]ATP incorporation into AKRRRLSSLRA substrate at 10 uM after 40 mins by liquid scintillation counting
Chain of Dual specificity protein kinase CLK2 (Homo sapiens) (P49760 whole entry, looked up): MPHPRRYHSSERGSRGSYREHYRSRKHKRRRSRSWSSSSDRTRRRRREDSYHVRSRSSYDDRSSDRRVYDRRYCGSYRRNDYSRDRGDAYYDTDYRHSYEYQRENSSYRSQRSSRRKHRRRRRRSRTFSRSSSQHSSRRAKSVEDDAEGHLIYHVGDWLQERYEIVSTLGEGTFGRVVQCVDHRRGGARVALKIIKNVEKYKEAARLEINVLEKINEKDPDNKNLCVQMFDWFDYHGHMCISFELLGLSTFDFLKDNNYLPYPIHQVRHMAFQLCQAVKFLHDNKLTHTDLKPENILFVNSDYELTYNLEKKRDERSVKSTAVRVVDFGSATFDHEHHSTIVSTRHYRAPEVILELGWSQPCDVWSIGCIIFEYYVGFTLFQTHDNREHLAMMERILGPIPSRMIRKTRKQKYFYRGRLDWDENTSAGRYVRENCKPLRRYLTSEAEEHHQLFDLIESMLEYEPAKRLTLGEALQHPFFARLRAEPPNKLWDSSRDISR

[3] = molecular target: T1, Aurora kinase A (Homo sapiens); experiment: Competitive inhibition of human aurora A using kemptide as a substrate by double reciprocal plot analysis; summary of the method: as §1
[4] = molecular target: T1, Aurora kinase A (Homo sapiens); experiment: Un-competitive inhibition of human aurora A using kemptide as substrate by double reciprocal plot analysis; summary of the method: as §1
[5] = Inhibition of PKA assessed as [gamma-33P]ATP incorporation into kemptide substrate at 10 uM after 40 mins by liquid scintillation counting

| inhibition [1] | Ki (Aurora kinase A) [µM] | inhibition [2] | Kic [3] [µM] | Kiuc [4] [µM] | inhibition [5] | SMILES |
| --- | --- | --- | --- | --- | --- | --- |
| Active | 27.2 | inactive | 10.4 | 17.6 | inactive | CC(C)C[C@@H]1NC(=O)[C@H](Cc2c[nH]c3ccccc23)NC(=O)[C@H](Cc2c[nH]c3ccccc23)NC(=O)[C@@H]2CCCN2C(=O)[C@H](CCCNC(=N)N)NC(=O)[C@H]([C@@H](C)O)NC(=O)[C@@H](N)CSSC[C@@H](C(=O)NCC(N)=O)NC1=O (H-CTRPWWLCG-NH2; disulfide 1-8) |
| Active |  | inactive |  |  | inactive | CC(C)C[C@@H]1NC(=O)[C@H](Cc2ccccc2)NC(=O)[C@H](CCCNC(=N)N)NC(=O)[C@@H]2CCCN2C(=O)[C@@H](N)CSSC[C@@H](C(=O)NCC(N)=O)NC(=O)[C@H](Cc2c[nH]c3ccccc23)NC(=O)[C@@H]2CCCN2C1=O (H-CPRFLPWCG-NH2; disulfide 1-8) |
